ChEMBL document CHEMBL1149025, “Cytotoxic and antibacterial dihydrochalcones from Piper aduncum” (1994)
Converted amounts (≈) assume the structure as drawn.

Experiments:
Format in all cases: functional
[1] = test system: Bacillus subtilis; assay: Antibacterial activity against Bacillus subtilis ATCC 6633 by bioautographic assay
Procedure, shortened: (§1)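 Overnight 37° nutrient-broth cultures; the developed TLC plate was dipped in the bacterial suspension and held moist at 37° for 20 h. It was then sprayed with 0.5% iodonitrotetrazolium chloride in H₂O and kept a further 4 h moist at 37°. Pure compounds were spotted (3 mm) at 0.1–5 μg in CH₂Cl₂, with chloramphenicol as positive control.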

[2] = test system: Micrococcus luteus; assay: Antibacterial activity against Micrococcus luteus ATCC 9341 by bioautographic assay; procedure, shortened: as §1
[3] = test system: Biomphalaria glabrata; assay: Molluscicidal activity against Biomphalaria glabrata assessed as mortality after 24 hrs by microscopy
Procedure, shortened: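 Snails exposed to samples dissolved in 100 μl DMSO and diluted to 100 ml with distilled H₂O. After 24 h, snails counted dead when no heartbeat was seen under the microscope.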

[4] = test system: KB; assay: Cytotoxicity against human KB cells after 72 hrs; details: read-out: ED50 (the source's name)
Procedure, shortened: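 KB cells were grown in BME with 10% heat-inactivated FBS at 37° under 5% CO₂. Samples in DMSO (final 0.5%) were added at log growth phase, at five concentrations, for 72 h. Growth was measured by protein determination as a percentage of DMSO-only controls, corrected for starting cell number. Assays were run in duplicate, and ED₅₀ was taken from semilogarithmic plots of the averaged data.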

[5] = test system: Escherichia coli; assay: Antibacterial activity against Escherichia coli ATCC 25922 by bioautographic assay
Procedure, shortened: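 Bioautography used an overnight 37° nutrient-broth culture, and the developed TLC plate was dipped in the suspension. It was incubated moist at 37° for 6 h, sprayed with 0.5% aqueous iodonitrotetrazolium chloride, then kept moist at room temperature for 15 h. White zones against pink colonies marked inhibition. Pure compounds were spotted (3 mm) at 0.1–5 μg in CH₂Cl₂, with chloramphenicol as positive control.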

SMILES | MIC [1] [µg] | MIC [2] [µg] | MIC [5] [µg] | LC100 [3] [ppm] | EC50 [4] [µg/mL]
COc1cc(O)c(C(=O)CCc2ccccc2)c(O)c1 | 0.3 | 0.3 | >5 | >30 | > 10
COC(=O)c1ccc2c(c1)C[C@H](C(C)(C)O)O2 [ANODENDROIC ACID METHYL ESTER] | 3.2 | >5 | >5 |  | > 10
COc1cc(O)c(C(=O)CCc2ccc(O)cc2)c(O)c1 [ASEBOGENIN] | 0.1 | 0.6 | >5 | 12 | > 10
O=C(N[C@H](CO)[C@H](O)c1ccc([N+](=O)[O-])cc1)C(Cl)Cl [CHLORAMPHENICOL] | 0.02 | 0.05 | 0.05 |  | 
COc1cc([C@@H]2c3cc4c(cc3[C@H](O)[C@H]3COC(=O)[C@H]23)OCO4)cc(OC)c1OC [PODOFILOX] |  |  |  |  | 0.0003 (≈ 0.000724 µM)
COc1cc(O)c2c(c1)O[C@H](c1ccc(O)cc1)CC2=O [SAKURANETIN] | 0.5 | 2 | >5 | >30 | 10 (≈ 34.9 µM)

More lines, main results first:

MIC [1] [µg] | MIC [2] [µg] | MIC [5] [µg] | SMILES | LC100 [3] [ppm] | EC50 [4] [µg/mL]
1.6 | 1.6 | >5 | COC(=O)c1ccc(O)c(C(C=C(C)C)c2c(OC)cc(O)c(C(=O)CCc3ccccc3)c2O)c1 (stereo not given) [PIPERADUNCIN A] |  | 2.3 (≈ 4.69 µM)
0.2 | 0.4 | >5 | COC(=O)c1ccc(O)c([C@H]2c3c(OC)cc(O)c(C(=O)CCc4ccccc4)c3O[C@@H]2C(C)(C)O)c1 [PIPERADUNCIN B] |  | 4.7 (≈ 9.28 µM)
1.5 | 3 | >5 | COc1cc(O)c(C(=O)CCc2ccccc2)c(O)c1Cc1c(OC)cc(O)c(C(=O)CCc2ccccc2)c1O [PIPERADUNCIN C] |  | > 10
